Measurements: publication PMC8026699 (Cancer research, 2021)

Key:
recombinant human ACSS3 = molecular target: T1, recombinant human ACSS3 (Homo sapiens, UniProt Q9H6R3); test: TranScreener AMP biochemical assay of ACSS3 activity; details: regardless of the substrate (acetate or propionate)
T1 sequence (Q9H6R3 30-686): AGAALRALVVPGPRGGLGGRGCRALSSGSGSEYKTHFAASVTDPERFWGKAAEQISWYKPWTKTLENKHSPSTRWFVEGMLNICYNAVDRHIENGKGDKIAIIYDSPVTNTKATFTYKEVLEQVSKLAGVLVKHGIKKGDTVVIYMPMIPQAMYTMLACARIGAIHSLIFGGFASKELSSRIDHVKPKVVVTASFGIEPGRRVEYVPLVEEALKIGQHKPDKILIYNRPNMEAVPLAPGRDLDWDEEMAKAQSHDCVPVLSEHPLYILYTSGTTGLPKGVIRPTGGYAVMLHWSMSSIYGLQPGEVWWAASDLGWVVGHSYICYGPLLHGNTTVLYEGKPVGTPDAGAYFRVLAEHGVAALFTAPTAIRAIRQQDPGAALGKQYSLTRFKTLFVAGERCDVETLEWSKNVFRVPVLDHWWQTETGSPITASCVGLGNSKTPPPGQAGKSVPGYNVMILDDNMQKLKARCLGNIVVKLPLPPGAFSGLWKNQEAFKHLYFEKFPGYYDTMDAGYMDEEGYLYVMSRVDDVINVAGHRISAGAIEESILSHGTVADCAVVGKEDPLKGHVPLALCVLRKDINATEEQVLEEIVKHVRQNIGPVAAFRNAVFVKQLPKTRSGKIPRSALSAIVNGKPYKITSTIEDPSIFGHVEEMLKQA
How it was run: (§1)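 Test compound was serially diluted in DMSO and added to ACSS1 (2 nM) or ACSS3 (25 nM). Acetate reaction: HEPES pH 7.4 buffer with 140 mM NaCl; final 5 mM acetate, 50 μM ATP, 5 μM CoA. Propionate reaction: HEPES/KCl/CHAPS buffer; final 5 mM propionate, 10 μM ATP, 100 μM CoA. Incubation 120 min, then AMP detected by terbium-antibody/tracer TR-FRET after 30 min. Percent inhibition was set against no-enzyme and DMSO controls.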

recombinant human ACSS1 = molecular target: T2, recombinant human ACSS1 (Homo sapiens, UniProt Q9NUB1); test: TranScreener AMP biochemical assay of ACSS1 activity; details: regardless of the substrate (acetate or propionate)
T2 sequence (Q9NUB1 38-689): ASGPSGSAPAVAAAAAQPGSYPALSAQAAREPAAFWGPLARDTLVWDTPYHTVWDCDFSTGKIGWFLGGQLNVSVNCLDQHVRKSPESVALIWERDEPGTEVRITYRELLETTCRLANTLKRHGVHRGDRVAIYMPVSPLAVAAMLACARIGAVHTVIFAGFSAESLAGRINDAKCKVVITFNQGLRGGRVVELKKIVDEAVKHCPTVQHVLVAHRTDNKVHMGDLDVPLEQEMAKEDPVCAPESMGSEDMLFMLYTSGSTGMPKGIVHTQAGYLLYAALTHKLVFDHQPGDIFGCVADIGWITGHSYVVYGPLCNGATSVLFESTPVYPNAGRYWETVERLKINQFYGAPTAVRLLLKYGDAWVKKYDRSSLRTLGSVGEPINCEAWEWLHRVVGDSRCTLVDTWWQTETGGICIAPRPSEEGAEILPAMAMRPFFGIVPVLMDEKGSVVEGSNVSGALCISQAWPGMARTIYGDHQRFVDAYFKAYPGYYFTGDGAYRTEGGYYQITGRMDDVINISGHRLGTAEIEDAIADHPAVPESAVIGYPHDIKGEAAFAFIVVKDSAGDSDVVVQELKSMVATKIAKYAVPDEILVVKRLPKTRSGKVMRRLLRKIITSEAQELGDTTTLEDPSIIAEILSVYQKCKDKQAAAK
How it was run: as §1

Water solubility in PBS = format: physicochemical; details: PBS buffer pH 7.4, room temperature
How it was run: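 10 mg test compound in 1 mL PBS pH 7.4, sonicated 30 min, vortexed 30 min at low speed, then left 16–24 h at room temperature. Filtered (0.22 μm) and 10-fold serially diluted in triplicate in ACN:water (1:1). Internal standard added; LC-MS/MS quantitation against a five-standard calibration curve.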

SKBr3 cells = test: ERK phosphorylation immunoblot in SKBr3 cells; format: cell-based, human
BT474 cells = test: ERK phosphorylation immunoblot in BT474 cells; format: cell-based, human
MDA-MB-468 cells = test: ERK phosphorylation immunoblot in MDA-MB-468 cells; format: cell-based, human

| aqueous solubility (Water solubility in PBS) | SMILES | inhibitory activity towards ACSS3 (recombinant human ACSS3) | inhibitory activity towards ACSS1 (recombinant human ACSS1) | phosphorylation of ERK (SKBr3 cells) | phosphorylation of ERK (BT474 cells) | phosphorylation of ERK (MDA-MB-468 cells) |
| --- | --- | --- | --- | --- | --- | --- |
| poorly soluble | COCCNC(=O)Nc1ccc2nc(-c3cccs3)c(-c3cccs3)nc2c1 [VY-3-249, 1-(2,3-di(thiophen-2-yl)quinoxalin-6-yl)-3-(2-methoxyethyl)urea, reference compound] | neither VY-3-249 nor VY-3-135 displayed any inhibitory activity | neither VY-3-249 nor VY-3-135 displayed any inhibitory activity | – | – | – |
| – | CS(=O)(=O)CCNCc1ccc(-c2ccc3ncnc(Nc4ccc(OCc5cccc(F)c5)c(Cl)c4)c3c2)o1 [lapatinib] | – | – | decreases phosphorylation of ERK | decreases phosphorylation of ERK | decreases phosphorylation of ERK |
